One block for each molecule: values may come before it. Peptide text beside a SMILES is read from it. * marks the point of attachment. Doxorubicin(3'-N) = COc1cccc2c1C(=O)c1c(O)c3c(c(O)c1C2=O)C[C@@](O)(C(=O)CO)C[C@@H]3O[C@H]1C[C@H](N*)[C@H](O)[C@H](C)O1; Phosphonoacetyl = O=C(CP(=O)(O)O)*
What was measured:
patients = conditions: cited from earlier work
[1] = Tissue distribution and pharmacokinetics in E0771 tumor-bearing mice; format: in vivo, mouse; conditions: for t 1/2α / C max / AUC / Cmax / t max / t 1/2β: label = analyte
Acute toxicity = format: in vivo, mouse; conditions: mouse, in vivo
[2] = system: human myeloid progenitors; test: In vitro hematotoxicity, colony growth; format: cell-based
Summary of the method: (§1)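 Human erythroid and myeloid progenitors grown in MethoCult GF H84434 with continuous exposure to the test compound for 14 days. Progenitor proliferation was scored as colony growth and dose–response curves were fitted to give IC50.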

E0771 cells = test: In vitro 2D cytotoxicity; format: cell-based; conditions: Mus musculus, E0771, 72 h
[3] = system: C57BL6 mice (bone marrow repopulation); test: In vivo hematotoxicity, bone marrow transplantation from treated donors; set-up: species or system mouse; conditions: for survival of mice receiving BM from treated donors: day 41 post-transplantation, donors 58 mg/kg/week Dox or 1,026 mg/kg/week PhAc-ALGP-Dox
Summary of the method: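 Donor C57BL6 mice received the test compound (1,026 mg/kg/week) or doxorubicin (58 mg/kg/week) by intraperitoneal osmotic minipump for 7 days. Blood and bone marrow were collected 2 days later. Blood counts used a haematology analyser, and subpopulations were analysed by FACS (CTL = CD3+ CD8a+; B = CD45R+; CD4+; NK1.1+), n = 8. Bone marrow cells (1 × 10^7) were injected IV into 9.5 Gy-irradiated recipients, which were followed 41 days.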

MDA-MB-468 cells = test: In vitro 2D cytotoxicity; format: cell-based; conditions: Homo sapiens, MDA-MB-468, 72 h
[4] = system: human iPSCs-derived cardiomyocytes; test: Impedance-based cardiotoxicity; format: cell-based
LS 174T cells = test: In vitro 2D cytotoxicity; format: cell-based; conditions: Homo sapiens, LS174T, 72 h
[5] = system: human erythroid progenitors; test: In vitro hematotoxicity, colony growth; format: cell-based
Summary of the method: as §1

H9C2 rat cardiomyocytes = test: In vitro cardiotoxicity; format: cell-based; conditions: for cytotoxicity in differentiated cardiomyocytes: differentiated H9C2; for cytotoxicity in mitotic cells: mitotic H9C2, 16 hrs treatment, viability 72 hrs later
recombinant human CD10 = recombinant human CD10 (Homo sapiens, UniProt P08473); test: Peptidase cleavage assay; format: biochemical; conditions: after exposure to CD10, at 16 hours
Summary of the method: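 Test compound (2 μM) in 150 mM NaCl, 50 mM Tris, 1% BSA, pH 7.5, at 37°C. Reaction started with recombinant human enzyme at equi-active levels (CD10 0.08, NLN 0.8, THOP1 0.1 μg/mL).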

mice = test: Acute toxicity; format: in vivo, mouse; conditions: from LD50
[6] = MTD determination, weekly dosing; format: in vivo, mouse; conditions: mouse, in vivo
Summary of the method: (§2)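 Female nu/nu NMRI mice, 6–8 weeks old, carried subcutaneous MDA-MB-468 xenografts (5 × 10^6 cells in PBS:Matrigel 1:1, right posterior flank). Healthy mice served alongside. Test compound was given weekly at 103, 206 or 309 mg/kg. Body weight, survival and tumor volume were monitored periodically during and after treatment, n = 5, mean ± SD.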

[7] = system: MDA-MB-468 tumor bearing mice; test: MTD determination, weekly dosing; format: in vivo, mouse
Summary of the method: as §2

[8] = Plasma pharmacokinetics after IV administration in healthy mice; format: in vivo, mouse
Summary of the method: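 Healthy mice (n = 5 per group) received a single IV dose of test compound at 849.5 mg/kg. A second set received equimolar doses: test compound 23.6 mg/kg versus doxorubicin 13.3 mg/kg. Plasma levels of prodrug, peptide-doxorubicin intermediates and free doxorubicin were followed over time and t1/2 was determined.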

[9] = Tissue imaging by MALDI-FTICR MSI in E0771 tumor-bearing mice; format: in vivo, mouse; conditions: 849.5 mg/kg IV
Summary of the method: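 Female C57BL6 mice carried orthotopic E0771 tumors (1 × 10^6 cells in PBS injected into the mammary fat pad). Test compound was given IV at 849.5 mg/kg (reference doxorubicin 23 mg/kg). Whole-body and tumor sections were taken at 15 min, 24 h and 48 h and imaged by MALDI-FTICR MSI for free doxorubicin and metabolites, with H&E overlay.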

[10] = heart, IV Doxorubicin 92 μmol/kg
[11] = kidney, IV Doxorubicin 92 μmol/kg
[12] = liver, IV Doxorubicin 92 μmol/kg
[13] = plasma, IV Doxorubicin 92 μmol/kg
[14] = heart, IV PhAc-ALGP-Dox 92 μmol/kg
[15] = kidney, IV PhAc-ALGP-Dox 92 μmol/kg
[16] = liver, IV PhAc-ALGP-Dox 92 μmol/kg
[17] = plasma, IV PhAc-ALGP-Dox 92 μmol/kg
[18] = tumor, IV Doxorubicin 92 μmol/kg
[19] = tumor, IV PhAc-ALGP-Dox 92 μmol/kg

Chain of recombinant human CD10 (P08473 whole entry): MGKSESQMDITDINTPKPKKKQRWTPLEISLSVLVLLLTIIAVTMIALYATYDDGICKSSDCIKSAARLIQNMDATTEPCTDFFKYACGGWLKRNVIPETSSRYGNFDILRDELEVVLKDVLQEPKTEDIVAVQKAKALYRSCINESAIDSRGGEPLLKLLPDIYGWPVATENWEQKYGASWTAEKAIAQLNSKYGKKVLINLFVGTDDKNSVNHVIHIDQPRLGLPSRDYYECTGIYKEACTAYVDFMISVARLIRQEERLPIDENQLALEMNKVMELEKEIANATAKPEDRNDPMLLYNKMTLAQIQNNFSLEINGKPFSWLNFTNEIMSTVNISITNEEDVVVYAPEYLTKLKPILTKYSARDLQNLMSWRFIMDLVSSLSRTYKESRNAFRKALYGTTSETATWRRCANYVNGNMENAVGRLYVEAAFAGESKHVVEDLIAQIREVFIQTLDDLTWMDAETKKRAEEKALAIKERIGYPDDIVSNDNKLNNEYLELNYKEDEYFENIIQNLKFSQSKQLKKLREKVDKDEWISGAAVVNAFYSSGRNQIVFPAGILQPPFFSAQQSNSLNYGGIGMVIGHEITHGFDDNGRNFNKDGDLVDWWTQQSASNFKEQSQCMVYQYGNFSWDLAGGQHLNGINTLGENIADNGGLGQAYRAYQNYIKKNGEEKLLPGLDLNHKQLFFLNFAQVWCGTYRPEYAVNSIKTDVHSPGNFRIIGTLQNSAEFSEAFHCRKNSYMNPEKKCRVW

SMILES: COc1cccc2c1C(=O)c1c(O)c3c(c(O)c1C2=O)C[C@@](O)(C(=O)CO)C[C@@H]3O[C@H]1C[C@H](NC(=O)[C@H](CC(C)C)NC(=O)[C@H](C)NC(=O)[C@H](CC(C)C)NC(=O)CCNC(=O)CCC(=O)O)[C@H](O)[C@H](C)O1 [DTS-201, reference compound]
tolerated dose relative to the standard dose of Dox (patients): 3.75 fold
well tolerated dose in patients (patients; clinical trial): up to 400 mg/m^2
t 1/2α ([1]; heart, IV DTS-201 92 μmol/kg): 0.2
t 1/2α ([1]; kidney, IV DTS-201 92 μmol/kg): 0.4
t 1/2α ([1]; liver, IV DTS-201 92 μmol/kg): 0.6
t 1/2α ([1]; plasma, IV DTS-201 92 μmol/kg): 0.25
t 1/2α ([1]; tumor, IV DTS-201 92 μmol/kg): 0.4

SMILES: COc1cccc2c1C(=O)c1c(O)c3c(c(O)c1C2=O)C[C@@](O)(C(=O)CO)C[C@@H]3O[C@H]1C[C@H](N)[C@H](O)[C@H](C)O1 [Dox, Doxorubicin, reference compound]
LD50 (Acute toxicity): 17 mg/kg
IC50 [2]: 10 nM
IC50 (E0771 cells): 20 nM
survival of mice receiving BM from treated donors [3]: 30%
IC50 (MDA-MB-468 cells): 110 nM
cardiotoxicity (cellular impedance) ([4]; by 72 hours): 100%
IC50 (LS 174T cells): 20 nM
t 1/2α [1, 10]: 5.6
t 1/2α [1, 11]: 2.7
t 1/2α [1, 12]: 2.1
concentration at 72 hours ([1]; mouse, tumor, intravenous, 53.4 mg/kg): 7.3 µM
t 1/2α [1, 13]: 0.2
IC50 [5]: 20 nM
cytotoxicity in differentiated cardiomyocytes (H9C2 rat cardiomyocytes): nanomolar potency
cytotoxicity in mitotic cells (H9C2 rat cardiomyocytes): nanomolar potency

C max ([1]; heart, IV DTS-201 92 μmol/kg): <LoQ
AUC [1, 10]: 54
Cmax [1, 10]: 860 nM
t 1/2α [1, 10]: 47
t max [1, 10]: 240
C max [1, 14]: <LoQ
AUC ([1]; kidney, IV DTS-201 92 μmol/kg): 49.7
Cmax ([1]; kidney, IV DTS-201 92 μmol/kg): 1480 nM
t 1/2β ([1]; kidney, IV DTS-201 92 μmol/kg): 27.1
t max ([1]; kidney, IV DTS-201 92 μmol/kg): 240
AUC [1, 11]: 168
Cmax [1, 11]: 6800 nM
t 1/2α [1, 11]: 2.5
t 1/2β [1, 11]: 49
t max [1, 11]: 30
AUC [1, 15]: 20.8
Cmax [1, 15]: 1960 nM
t 1/2α [1, 15]: 1
t 1/2β [1, 15]: 19.7
t max [1, 15]: 30
AUC ([1]; liver, IV DTS-201 92 μmol/kg): 30.8
Cmax ([1]; liver, IV DTS-201 92 μmol/kg): 670 nM
t 1/2β ([1]; liver, IV DTS-201 92 μmol/kg): 33.4
t max ([1]; liver, IV DTS-201 92 μmol/kg): 120
AUC [1, 12]: 104
Cmax [1, 12]: 6000 nM
t 1/2α [1, 12]: 2.2
t 1/2β [1, 12]: 33.3
AUC [1, 16]: 10.6
Cmax [1, 16]: 440 nM
t 1/2β [1, 16]: 21.7
t max [1, 16]: 240
C max ([1]; plasma, IV DTS-201 92 μmol/kg): <LoQ
C max [1, 13]: <LoQ
C max [1, 17]: <LoQ
C max ([1]; tumor, IV DTS-201 92 μmol/kg): <LoQ
AUC [1, 18]: 8
Cmax [1, 18]: 120 nM
t max [1, 18]: 2,880
C max [1, 19]: <LoQ
SMILES: COc1cccc2c1C(=O)c1c(O)c3c(c(O)c1C2=O)C[C@@](O)([C@@H](O)CO)C[C@@H]3O[C@H]1C[C@H](N)[C@H](O)[C@H](C)O1 [DoxOL, Doxorubicinol]

SMILES: COc1cccc2c1C(=O)c1c(O)c3c(c(O)c1C2=O)C[C@@](O)(C(=O)CO)C[C@@H]3O[C@H]1C[C@H](NC(=O)[C@@H]2CCCN2C(=O)CN)[C@H](O)[C@H](C)O1 [GP-Dox]
t 1/2α [1, 14]: 0.3
t 1/2α [1, 15]: 0.2
t 1/2α [1, 16]: 1.4
t 1/2α [1, 17]: 0.2
t 1/2α [1, 19]: 0.5

amount of LGP-Dox detected from PhAc-ALGP-Dox (recombinant human CD10): 2.65%
SMILES: COc1cccc2c1C(=O)c1c(O)c3c(c(O)c1C2=O)C[C@@](O)(C(=O)CO)C[C@@H]3O[C@H]1C[C@H](NC(=O)[C@@H]2CCCN2C(=O)CNC(=O)[C@@H](N)CC(C)C)[C@H](O)[C@H](C)O1 [LGP-Dox]
t 1/2α [1, 15]: 0.1
t 1/2α [1, 17]: 0.15

SMILES: COc1cccc2c1C(=O)c1c(O)c3c(c(O)c1C2=O)C[C@@](O)(C(=O)CO)C[C@@H]3O[C@H]1C[C@H](NC(=O)[C@@H]2CCCN2C(=O)CNC(=O)[C@H](CC(C)C)NC(=O)[C@H](C)NC(=O)CP(=O)(O)O)[C@H](O)[C@H](C)O1 [PhAc-ALGP-Dox] (Phosphonoacetyl-ALGP-{Doxorubicin(3'-N)})
LD50 (Acute toxicity): 780 mg/kg
times more payload that can be administered than Dox (mice): 27 times
reduction of circulating cytotoxic T lymphocytes (CTL) in donor mice ([3]; 1,026 mg/kg/week via osmotic minipumps, 7 days): 15%
survival of mice receiving BM from treated donors [3]: 80%
MTD at 672 h [6]: 154 mg/kg
highest tolerated dose as Dox equivalent ([7]; every weeks × 4): 87 mg/kg Dox equivalent
higher tolerability compared with the parental drug ([7]; in vivo): 10 fold
body weight loss ([7]; tumor bearing mice, four cycles of 206 mg/kg weekly, mild but reversible): 15%
concentrations at which alterations were induced ([4]; cellular impedance, up to 72 h): > 5 µmol/L
increase of exposure to free Dox compared with administration of Dox (13.3 mg/kg) ([8]; 849.5 mg/kg PhAc-ALGP-Dox, molar concentration 36-fold higher): 1.9 fold
free Dox lower than after Dox ([8]; equimolar doses, PhAc-ALGP-Dox 23.6 mg/kg vs Dox 13.3 mg/kg): 19 fold
half-life ([8]; mouse, in vivo, iv, 849.5 mg/kg): 6.5 to 8.5 min
t 1/2α [1, 14]: 0.17
greater retention of Dox in the tumor microenvironment compared with the parental drug ([1]; in vivo): 5 fold
t 1/2α [1, 15]: 0.1
t 1/2α [1, 16]: 0.7
t 1/2α [1, 17]: 0.21
free Dox exposure lower than after equimolar dosage of Dox ([1]; plasma, PhAc-ALGP-Dox 94.4 mg/kg vs Dox 53.4 mg/kg): 15 fold
t 1/2α [1, 19]: 0.3
intratumoral free Dox concentration lower than after equimolar Dox ([1]; tumor, PhAc-ALGP-Dox 94.4 mg/kg vs Dox 53.4 mg/kg): 2.8 fold
time for which presence of free Dox in tumor remained stable [9]: ≥ 48 h
cytotoxicity in differentiated cardiomyocytes (H9C2 rat cardiomyocytes): essentially resilient
cytotoxicity in mitotic cells (H9C2 rat cardiomyocytes): considerably less affected

Source: PMC9377749 (Molecular Cancer Therapeutics, 2022)
